From PubChem
The list is not random: actives were taken first. Their share in the collection is about 3.3%.
LEDGF integ inh: blocks HIV-1 LEDGF/p75-dependent DNA integration; TR-FRET IN-LEDGF/p75 DNA integration, Eu/Cy5; inhibition, % at 3.7 µM; actives 0.64% (n = 370,000);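 active = inhibition above the screen-wide mean plus 3 SD, cut at about 13% in these data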;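 note: signal is the Cy5 over europium emission ratio at 671 and 618 nm; 0% = plate median of compound wells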
TDP2 inh: TDP2 (human) inhibition, absorbance primary screen | O95551 | recombinant TDP2, T5PNP hydrolysis, p-nitrophenol absorbance 415 nm | inhibition, % at 12.8 µM | actives 0.34% (n = 370,000) | AID 720702;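 active = inhibition above the mean of all tested compounds plus 3 SD, set per campaign, cut at about 25% in these data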;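 note: 0% = DMSO with enzyme and 100% = buffer with substrate but no TDP2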
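System: recombinant human TDP2 / Amount: 120 nM TDP2 per well / Also added: 5 mM T5PNP chromogenic substrate / Doses: 12.8 µM single point, 1% DMSO / Incubation: 2 h at 37 °C / Detection: p-Nitrophenol epi absorbance / Evaluation: % inhibition relative to enzyme-containing and enzyme-free wells / Repeats: singlicate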
UHRF1 binding: UHRF1 methyl-DNA binding inhibition | Q96T88 | UHRF1 binding to methylated oligo, TR-FRET | inhibition, % at 4.4 µM | actives 0.75% (n = 370,000) | AID 687016; in the data active = inhibition above about 21%;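 note: UHRF1 SRA domain binding a hemimethylated CpG hairpin DNA probe; 0% = median of test compound wells and 100% = reference inhibitor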
MBD2 DNA inh: MBD2-methylated oligo binding inhibition. inhibition, % at 4.4 µM. actives 0.31% (n = 370,000). TR-FRET, MBD2 binding to methylated oligonucleotide. AID 686964; in the data active = inhibition above about 13%
Target sequence (Q9UBB5 whole entry, looked up): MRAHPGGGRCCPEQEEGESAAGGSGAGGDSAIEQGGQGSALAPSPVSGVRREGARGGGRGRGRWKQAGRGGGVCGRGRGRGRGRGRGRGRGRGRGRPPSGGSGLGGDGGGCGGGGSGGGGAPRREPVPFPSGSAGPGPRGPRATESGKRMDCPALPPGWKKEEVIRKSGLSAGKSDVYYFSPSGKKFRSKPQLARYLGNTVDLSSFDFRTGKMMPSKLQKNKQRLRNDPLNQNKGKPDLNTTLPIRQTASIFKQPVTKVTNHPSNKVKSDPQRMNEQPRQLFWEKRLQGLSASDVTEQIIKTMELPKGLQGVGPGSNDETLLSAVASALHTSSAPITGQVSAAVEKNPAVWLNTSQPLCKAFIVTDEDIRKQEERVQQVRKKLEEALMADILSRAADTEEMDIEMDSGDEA
PRMT1 FP inh: inhibitors of human PRMT1; Q99873; recombinant PRMT1, activity-based probe fluorescence polarization; inhibition, % at 2.79 µM; actives 1.3% (n = 370,000); AID 652257;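 active = inhibition above about 21% made by adding two undisclosed values, limit read from the data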
Target sequence (Q99873 whole entry, looked up): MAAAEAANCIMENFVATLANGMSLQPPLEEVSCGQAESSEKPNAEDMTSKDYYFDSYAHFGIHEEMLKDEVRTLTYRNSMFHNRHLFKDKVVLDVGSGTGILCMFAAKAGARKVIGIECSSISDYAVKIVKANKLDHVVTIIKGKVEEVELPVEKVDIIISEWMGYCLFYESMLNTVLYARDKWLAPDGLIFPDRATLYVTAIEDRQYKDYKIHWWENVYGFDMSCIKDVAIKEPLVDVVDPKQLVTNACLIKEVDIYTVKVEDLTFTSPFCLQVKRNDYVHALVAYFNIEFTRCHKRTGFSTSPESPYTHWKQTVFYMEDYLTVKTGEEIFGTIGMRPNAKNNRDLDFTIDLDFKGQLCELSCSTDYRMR
SIAE inh: inhibitors of human sialic acid acetylesterase SIAE; Q9HAT2; SIAE FP-Rh probe binding, fluorescence polarization; inhibition, % at 9.66 µM; actives 0.69% (n = 370,000); AID 1053197;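 active = inhibition above a cutoff: mean of compounds within the control limits plus 3 SD of those, cut at about 17% in these data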;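 note: 0% = plate median of compound wells and 100% = probe without SIAE protein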
IN multimer act: HIV-1 integrase multimerization activation, counter-screen; shares compounds with LEDGF integ inh; TR-FRET HIV-1 integrase multimerization, biochemical; activation, % at 7.7 µM; actives 17% (n = 2,000); AID 1053131; in the data active = activation above about 8.9%
TR-FRET interf: TR-FRET optical interference, LEDGF/p75 integration counter-screen | shares compounds with LEDGF integ inh | TR-FRET optical interference counterscreen, HIV-1 IN multimerization | inhibition, % at 7.7 µM | 2,000 tested, under 10 active;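 active = inhibition above the mean over all tested compounds plus 3 SD, which no compound reached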;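 note: 0% = integrase with antibodies and DMSO and 100% = antibodies without integrase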
IN-LEDGF confirm: LEDGF/p75-dependent HIV-1 integration inhibition, confirmation; shares compounds with LEDGF integ inh; TR-FRET LEDGF/p75-dependent HIV-1 integration, biochemical; inhibition, % at 3.7 µM; actives 36% (n = 2,000); in the data active = inhibition above about 14%
* = called active by the depositor; / = no result given.

SMILES | LEDGF integ inh | TDP2 inh | UHRF1 binding | MBD2 DNA inh | PRMT1 FP inh | SIAE inh | IN multimer act | TR-FRET interf | IN-LEDGF confirm
Fc1c(-c2ccc3ncnc(NCc4cccs4)c3c2)ccc2c1OCO2 | 4.7 | -4.2 | -3.0 | -6.3 | -1.7 | -45.1 | / | / | /
O=C(C=C1SCCS1)/C=C/c1ccco1 | 14.3* | -8.5 | 1.4 | 1.6 | 21.7* | 0.4 | 5.3 | -26.6 | 35.5*
O=C1CN(C(=O)COc2ccc(F)cc2Cl)c2ccccc2N1 | 23.5* | 8.6 | 0.0 | -3.2 | -4.7 | 1.6 | 1.1 | -4.1 | -4.9
CC(C)(O)CNC(=O)C(Cc1ccccc1)N1C(=O)c2ccccc2C1=O (stereo not drawn) | 76.7* | -6.3 | 9.8 | 3.4 | -2.2 | -4.1 | 0.0 | 0.2 | -5.8
COC(=O)[C@H]1C[C@H]2[C@@H]3CC[C@H]4C[C@@H](OC)CC[C@]4(C)[C@H]3CC[C@]2(C)[C@@]2(CCCO2)O1 | 49.3* | -4.7 | 0.9 | -3.7 | -3.2 | 4.3 | 1.2 | -5.9 | 4.0
CN(Cc1ccccc1)c1cc2c(c3c1ccn3C)C1CCC2C1 (stereo not drawn) | 51.9* | 1.2 | -4.3 | -1.5 | -0.6 | 10.4 | -0.9 | 3.4 | -4.7
CSC1=N/C(=C\c2ccc(C)s2)C(=O)S1 | 0.2 | -7.8 | 2.7 | 3.6 | -0.4 | -4.7 | / | / | /
COc1ccc(-c2csc(NC(=O)c3ccccc3F)c2C(=O)O)cc1 | 15.2* | -4.5 | -0.6 | 5.8 | 6.4 | 0.5 | 3.2 | -11.4 | 9.9
COc1ccc(-n2c(SCC(=O)Nc3ccc4c(c3)OCO4)nc3sc4c(c3c2=O)CCCC4)cc1 | -1.6 | -0.7 | -0.1 | 0.4 | 1.5 | 1.5 | / | / | /
COC(=O)c1cc(C2(c3c[nH]c4ccccc34)CCN(C(=O)OC(C)(C)C)CC2)n2ccccc12 | 3.0 | -4.3 | -1.5 | -0.6 | -1.7 | -2.8 | / | / | /
COCCCN1C(=O)C(=O)/C(=C(/O)c2ccccc2)C1c1ccc2c(c1)OCO2 (stereo not drawn) | 30.1* | -7.8 | -5.6 | 0.0 | -1.7 | 0.7 | -0.8 | 4.2 | 2.6
CCOC(=O)c1c2ccc(OCC(=O)NN)cc2n2ccccc12 | 23.0* | 4.4 | 10.9 | 0.8 | 2.5 | 5.7 | 2.8 | -14.2 | 6.0
C=CCNC(=S)N1N=C(c2ccco2)CC1c1ccco1 (stereo not drawn) | 17.3* | 7.2 | -2.8 | -3.2 | 3.4 | 13.4 | 1.5 | -7.5 | 6.8
Fc1ccc(CNC(=S)Nc2cccc(Cl)c2)cc1 | 15.4* | -0.7 | -3.8 | -1.3 | 1.3 | 8.2 | -0.8 | 4.2 | -0.9
CC(C)CNC(=O)C1Nc2ccc(C(F)(F)F)cc2C2C=CCC12 (stereo not drawn) | 1.9 | 12.9 | -1.3 | -2.2 | 7.5 | 8.7 | / | / | /
Cc1cc(C(=O)CN2c3cccc4cccc(c34)S2(=O)=O)c(C)n1C | 20.1* | -5.3 | 4.9 | -8.3 | 19.0 | 11.4 | 1.5 | -7.4 | 8.1
O=C1CSc2ccc(S(=O)(=O)NCc3ccc(Cl)cc3)cc2N1 | -1.2 | 4.8 | 3.0 | 3.3 | 1.0 | 0.0 | / | / | /
Cc1cc(-c2n[nH]c(=S)n2/N=C/c2cccs2)n[nH]1 | 37.6* | 8.4 | -0.9 | 3.4 | 0.6 | 2.8 | 1.6 | -8.0 | 0.6
Nc1nc(COC(=O)C2CC(=O)N(Cc3ccccc3Cl)C2)nc(Nc2ccccc2)n1 (stereo not drawn) | 18.4* | -7.9 | 0.4 | -2.1 | -3.9 | -2.8 | 0.2 | -0.9 | -5.0
COC(=O)C1=C(C)N(Cc2ccc(Br)cc2)C(=S)NC1c1ccccc1 (stereo not drawn) | 2.5 | 1.8 | -0.2 | 1.9 | 9.9 | -6.6 | / | / | /
COc1ccc(/C=N/NC(=O)c2nn(-c3ccccc3)c(=O)c3c(N)scc23)cc1 | 17.2* | 20.3 | 12.0 | -1.8 | 22.1* | 11.3 | 6.5 | -23.2 | 16.6*
N#Cc1nc(-c2ccc(F)cc2)oc1NCc1ccccc1 | 14.9* | -1.4 | 0.0 | 6.7 | 7.1 | -0.8 | -2.1 | 7.8 | -1.7
COc1ccccc1C(=O)NC(CCSC)C(=O)NCC(c1ccco1)N(C)C (stereo not drawn) | -7.7 | -6.5 | 1.9 | 3.9 | 5.5 | -5.2 | / | / | /
CN(C)CCNC(=O)c1cccc(-c2cccc3nncn23)c1 | 55.0* | -3.8 | -1.0 | -6.9 | -1.0 | 2.0 | -0.7 | 3.5 | 0.7
CN(CCc1ccccn1)C(=O)c1ccc2c(c1)ncn2C1CCCCC1 | 0.1 | 9.5 | 7.2 | 0.4 | 1.7 | 1.7 | / | / | /
SMILES | LEDGF integ inh | TDP2 inh | UHRF1 binding | MBD2 DNA inh | PRMT1 FP inh | SIAE inh | IN multimer act | TR-FRET interf | IN-LEDGF confirm
O=C(O)C1Nc2c(O)cccc2C2C=CCC12 (stereo not drawn) | 70.4* | 19.6 | 73.7* | 37.1* | 19.1 | 63.9* | 8.9* | -30.5 | 77.0*
CCC(CC)C(=O)N(C)c1c(C)nc2c(OCc3ccc(F)c(F)c3)cccn12 | 21.1* | 1.6 | -0.3 | 2.5 | -0.2 | 1.9 | 1.4 | -4.7 | 3.4
O=C(CCn1nnc2ccccc21)N1CCN(c2ccccc2F)CC1 | -2.6 | 8.0 | 1.7 | 4.2 | 4.0 | -1.1 | / | / | /
COc1cc(/C=C2\C(=O)N(c3cccc(C(=O)O)c3)N=C2C)ccc1OCc1ccccc1 | 2.7 | 21.5 | -4.9 | -2.6 | -0.4 | 11.9 | / | / | /
CCOC(=O)CC(c1ccc(N)cc1)n1c(C)ccc1C (stereo not drawn) | -3.7 | 1.3 | -0.3 | 2.5 | 1.3 | 13.0 | / | / | /
COc1cccc(Nc2ccccc2C(=O)O)c1 | -0.9 | -1.4 | 14.4 | 4.7 | 2.3 | 5.4 | / | / | /
Cc1ccc(/C=C2\SC(=S)N(c3c(C)n(C)n(-c4ccccc4)c3=O)C2=O)cc1 | -4.5 | 1.2 | -3.1 | -4.4 | 0.1 | -0.3 | / | / | /
COc1cccc(SCc2noc(C(=O)NCc3ccccc3)c2C(=O)NCc2ccccc2)c1 | 48.4* | 8.4 | 3.4 | 2.8 | -1.0 | 2.8 | -1.5 | 7.5 | -5.4
COc1ccc(S(=O)(=O)Nc2ccc(F)c(F)c2)cc1Cl | 35.2* | -2.8 | -1.6 | 0.2 | -0.7 | 0.4 | 1.8 | -6.3 | -6.5
Cc1c(C(=O)NCCN2CCOCC2)oc2ccc(Br)cc12 | 18.3* | 2.5 | -0.9 | 0.7 | 2.8 | -4.5 | -0.1 | 0.4 | 9.4
CCOC(=O)[C@]12CCCCC/C=C\1N(CCc1ccc(Cl)cc1)C(=O)[C@H]2CC(=O)NCCCN1CCCC1=O | -1.3 | 9.2 | -2.4 | -0.3 | -0.1 | -0.9 | / | / | /
COc1ccc(C(=O)Nc2ccccc2C(=O)NCCN2CCOCC2)cc1 | 1.0 | 7.5 | 2.8 | -0.2 | -0.5 | 5.0 | / | / | /
CC1(C)S[C@@H]2[C@H](NC(=O)[C@H](N)c3ccc(O)cc3)C(=O)N2[C@H]1C(=O)O | 15.2* | -2.8 | 7.8 | 2.0 | 1.2 | 7.3 | 6.0 | -30.3 | 42.7*
